# How the values were obtained:
# Assay type in all cases: ADME, organism-based
# Conditions in all cases: in vivo, 1 h; call rule not given here
# Hippocampus = test: Drug uptake in Sprague-Dawley rat hippocampus at 12.2 MBq, iv after 60 mins by autoradiography
# Procedure, shortened: (§1)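 [¹⁸F]-labelled tracer (0.2 mL, 12.2 MBq) given intravenously to conscious Sprague-Dawley rats (n = 3). Each rat was killed by cervical dislocation 60 min after injection. The brain was removed and frozen in liquid nitrogen, and 20 μm coronal sections were cut on a cryostat for ex vivo autoradiography of regional radioactivity.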
# Rattus norvegicus = test: Biodistribution in Sprague-Dawley rat internal capsule at 23 MBq, iv after 60 mins by microPET imaging/CT study
# Procedure, shortened: (§2)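 Sprague-Dawley rats under isoflurane (1.5–2.5%) in oxygen received 23 MBq radiotracer (0.2 mL saline) via tail vein. Blocking animals were pre-injected with haloperidol (0.2 mL, 1 mg/kg) 5 min before the tracer. MicroPET emission was acquired for 30 min starting 60 min post-injection, followed by a 5 min CT scan; images were summed over 60–90 min.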
# Cerebellum = test: Biodistribution in Sprague-Dawley rat cerebellum at 23 MBq, iv after 60 mins by microPET imaging/CT study; procedure, shortened: as §2
# [1] = Drug uptake in Sprague-Dawley rat lateral ventricle at 12.2 MBq, iv after 60 mins by autoradiography; procedure, shortened: as §1
# Brain [2] = test: Biodistribution in ICR mouse brain assessed as reduction in radiotracer uptake at 370 kBq, iv after 60 minutes by gamma-counting analysis in presence of (S)-(-)raclopride
# Procedure, shortened: (§3)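 Male ICR mice got saline or a blocker (haloperidol, (S)-(−)-raclopride, fluvoxamine or tamoxifen; 0.1 mL, 2.2 μmol/kg) via tail vein 5 min before 370 kBq tracer iv. Brain was γ-counted at 60 min and compared with saline controls by two-tailed Student's t test, p ≤ 0.05.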
# Brain [3] = test: Biodistribution in ICR mouse brain assessed as reduction in radiotracer uptake at 370 kBq, iv after 60 minutes by gamma-counting analysis in presence of tamoxifen; procedure, shortened: as §3
# Lung = test: Biodistribution in ICR mouse lung assessed as reduction in radiotracer uptake at 370 kBq, iv after 60 minutes by gamma-counting analysis in presence of SA4503 relative to control; parameters: scale not given: the % may be the effect or the level left
# Procedure, shortened: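 Male ICR mice got saline or SA4503 (0.1 mL; 2, 5, 10 or 2.2 μmol/kg) via tail vein 5 min before 370 kBq tracer (0.1 mL) iv. They were decapitated at 60 min and tissues γ-counted. Percent change was taken against saline controls, with two-tailed Student's t test, p ≤ 0.05.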
compound,measurement,setting,value
[18F]CCOc1ccc(CN2CCC3(CC2)OCc2ccccc23)cc1,Drug uptake,Hippocampus,Active
same,Drug uptake,Rattus norvegicus,Active
same,Drug uptake,Cerebellum,Active
same,Drug uptake,[1],Active
same,Drug uptake,Brain [2],Active
same,Drug uptake,Brain [3],Active
same,Activity,Lung,71%

# Reference: ChEMBL document CHEMBL2346503, “Synthesis and evaluation of novel (18)F-labeled spirocyclic piperidine derivatives as σ1 receptor ligands for positron emission tomography imaging” (J Med Chem, 2013)
